The values that follow come from ChEMBL document CHEMBL4610125, “Evaluation of Manassantin A Tetrahydrofuran Core Region Analogues and Cooperative Therapeutic Effects with EGFR Inhibition” (J Med Chem, 2020).

The source made the active and inactive calls. No cut-off for these calls is given here.

One data set concerns HEK-293T. As to the kind of experiment: Inhibition of HIF1 transactivation activity in HEK293T cells transfected with pGL3-5HRE-VEGF-luciferase at 0.01 to 1 uM incubated for 24 hrs under hypoxia condition by luciferase reporter gene assay. Type of data set: cell-based. The conditions noted are these: Homo sapiens. In short, it runs like this: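 HEK-293T cells were seeded at 5 × 10³/well, left 24 h, then co-transfected with a 5×HRE (human VEGF promoter) firefly luciferase plasmid and a pRL-SV40 Renilla plasmid. Cells were exposed to hypoxia (1% O₂) with serially diluted compound (0, 0.01, 0.1, 1 μM) for 24 h, with 10 μM 17-AAG as reference. Dual-Glo readout, with firefly normalized to Renilla. Three independent experiments.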
(A reporter such as luciferase makes a cellular process visible.)

Data set [1] relates to Lewis lung carcinoma cell line. Kind of data set: animal or person. Type of data set: functional. The conditions noted are these: Mus musculus, ip, read-out: TGI.
For data set [2], the system named is Lewis lung carcinoma cell line. Kind of data set: Antitumor activity against mouse LLC cells allografted in C57BL/6J mouse assessed as inhibition of tumor growth at 5 mg/kg, ip dosed every 3 days for 17 days starting from 2 days after inoculation and co-treated with 5 mg/kg, ip EGFR inhibitor gefitinib relative to control. Type of data set: functional. The settings on record: read-out: TGI. In short, it runs like this:
(§1)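 Male C57BL/6 mice, 5−6 weeks old, were given LLC cells (2 × 10⁵ in 200 μL serum-free medium) s.c. into the dorsal flanks on Day 0. From day 2, groups of n = 5 received 5 mg/kg i.p. […]. Tumor size was measured three times a week and tumor weight at sacrifice. Statistics were versus the vehicle control.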

In data set [3] the test system is Lewis lung carcinoma cell line. As to the kind of experiment: Antitumor activity against mouse LLC cells allografted in C57BL/6J mouse assessed as reduction tumor weight at 5 mg/kg, ip dosed every 3 days for 17 days starting from 2 days after inoculation relative to control. Type of data set: functional, organism-based. In short, it runs like this: as §1
Data set [4] has as its system Lewis lung carcinoma cell line. Kind of data set: Antitumor activity against mouse LLC cells allografted in C57BL/6J mouse assessed as reduction of tumor weight at 5 mg/kg, ip dosed every 3 days for 17 days starting from 2 days after inoculation and co-treated with 5 mg/kg, ip EGFR inhibitor gefitinib relative to control. Type of data set: functional, organism-based. In short, it runs like this:
as §1

Data set [5] is described as follows: Toxicity in C57BL/6J mouse allografted with mouse LLC cells assessed as effect on body weight at 5 mg/kg, ip dosed every 3 days for 17 days starting from 2 days after inoculation. Type of data set: organism-based, Lewis lung carcinoma. The conditions noted are these: in vivo. In short, it runs like this:
as §1

Data set [6] is described as follows: Toxicity in C57BL/6J mouse allografted with mouse LLC cells assessed as effect on body weight at 5 mg/kg, ip dosed every 3 days for 17 days starting from 2 days after inoculation and co-treated with 5 mg/kg, ip EGFR inhibitor gefitinib. The settings on record: in vivo. Type of data set: organism-based, Lewis lung carcinoma. In short, it runs like this:
as §1

As for `COc1ccc(C(=O)[C@@H](C)Oc2ccc([C@@H]3CC[C@@H](c4ccc(O[C@H](C)C(=O)c5ccc(OC)c(OC)c5)c(OC)c4)O3)cc2OC)cc1OC`, the inhibition result in the data set with HEK-293T was “Dose-dependent effect”.

Take `COc1ccc(C(=O)[C@@H](C)Oc2ccc(-c3cccc(-c4ccc(O[C@H](C)C(=O)c5ccc(OC)c(OC)c5)c(OC)c4)c3)cc2OC)cc1OC`: the inhibition result in the data set with HEK-293T was “inactive”.

As for `COc1ccc([C@@H](O)[C@@H](C)Oc2ccc([C@H]3O[C@H](c4ccc(O[C@H](C)[C@H](O)c5ccc(OC)c(OC)c5)c(OC)c4)[C@H](C)[C@H]3C)cc2OC)cc1OC`, the inhibition entry with HEK-293T is “Active”. Moreover, the inhibition in vivo at 5 mg/kg in data set [1] worked out at 30%; in data set [2] it was 80%. Besides, the outcome in data set [3] and in data set [4] was Active. The Activity entry in data set [5] and in data set [6] was “Non-Toxic” in each case.

As to `COc1ccc(C(=O)[C@@H](C)Oc2ccc([C@@H]3CCC[C@H](c4ccc(O[C@H](C)C(=O)c5ccc(OC)c(OC)c5)c(OC)c4)O3)cc2OC)cc1OC`, in the data set on HEK-293T, the inhibition entry was “inactive”.

As for `COc1ccc(C(=O)[C@@H](C)Oc2ccc(C3=C(c4ccc(O[C@H](C)C(=O)c5ccc(OC)c(OC)c5)c(OC)c4)CCC3)cc2OC)cc1OC`, the inhibition result with HEK-293T is “inactive”.

As for `COc1ccc(C(=O)[C@@H](C)Oc2ccc(CC3(Cc4ccc(O[C@H](C)C(=O)c5ccc(OC)c(OC)c5)c(OC)c4)SCCCS3)cc2OC)cc1OC`, in the data set with HEK-293T, the inhibition result is “inactive”.

Consider `C=CCN1[C@H](c2ccc(O[C@H](C)C(=O)c3ccc(OC)c(OC)c3)c(OC)c2)CC[C@H]1c1ccc(O[C@H](C)C(=O)c2ccc(OC)c(OC)c2)c(OC)c1`, for which, in the data set with HEK-293T, the inhibition result was “inactive”.

Turning to `COc1ccc(C(=O)[C@H](C)Oc2ccc(/C=C/c3ccc(O[C@H](C)C(=O)c4ccc(OC)c(OC)c4)c(OC)c3)cc2OC)cc1OC`, the inhibition result in the data set on HEK-293T was “inactive”.

Regarding `COc1ccc(C(=O)[C@@H](C)Oc2ccc([C@@H]3C[C@@H](C)[C@@H](c4ccc(O[C@H](C)C(=O)c5ccc(OC)c(OC)c5)c(OC)c4)O3)cc2OC)cc1OC`, the inhibition result with HEK-293T is “Dose-dependent effect”.

On to `COc1cc2ncnc(Nc3ccc(F)c(Cl)c3)c2cc1OCCCN1CCOCC1`, for which the outcome in data set [3] was Active.

`COc1ccc(C(=O)[C@@H](C)Oc2ccc([C@@H]3CC[C@@H](c4ccc(O[C@H](C)C(=O)c5ccc(OC)c(OC)c5)c(OC)c4)N3)cc2OC)cc1OC`: the inhibition result with HEK-293T was “Dose-dependent effect”.

For `COc1ccc(C(=O)[C@@H](C)Oc2ccc(-c3cccc(-c4ccc(O[C@H](C)C(=O)c5ccc(OC)c(OC)c5)c(OC)c4)n3)cc2OC)cc1OC`, the inhibition entry in the data set with HEK-293T was “inactive”.
